Measurements of several laboratories.
Lines come from different studies, so protocols differ.
Organism: Pseudomonas aeruginosa

| Structure (SMILES) | assay | test system | setting | measurement | result |
| --- | --- | --- | --- | --- | --- |
| Cc1cc(N)c2ccccc2[n+]1CCCCCCCCCC[n+]1c(C)cc(N)c2ccccc21 | microbial growth, disc diffusion |  | 50 µg/disc | inhibition zone | 0 mm |
| CC1(C)S[C@@H]2[C@H](NC(=O)[C@H](N)c3ccccc3)C(=O)N2[C@H]1C(=O)O | microbial growth, well diffusion | PAO1 | 200 µM | inhibition zone | 8 mm |
| C#CCCCCCCCCCCCC(O)CC(O)CO (centres unmarked) | microbial growth, broth dilution | ATCC27853 |  | IC50 | > 200 µg/mL |
| COc1cc(C=CC(=O)CC(c2ccc(N(C)C)cc2)n2ccnc2)ccc1O (centres unmarked) | microbial growth, disc diffusion | ATCC27853 | 250 µg/mL | inhibition zone | 7.66 mm |
| O=C(O)c1cn(C2CC2)c2cc(N3CCNCC3)c(F)cc2c1=O | microbial growth, disc diffusion |  | 100 µg/mL, 24 h | inhibition zone | 16 mm |
| CC(C)Oc1c(NC(=O)c2ccc(NC(=O)[C@H](CC(N)=O)NC(=O)c3ccc(NC(=O)c4ccc(C#N)c(Cl)c4)cc3)cc2)ccc(C(=O)Nc2ccc(C(=O)O)cc2)c1O | microbial growth | PA14 |  | MIC | > 64 µg/mL |
| CC1(C)SC2C(NC(=O)C(NC(=O)C3=C(O)C(Cc4ccccc4)NC3=O)c3ccccc3)C(=O)N2C1C(=O)O (centres unmarked) | microbial growth, well diffusion | PAO1 | 200 µM | inhibition zone | 10.7 mm |
| CN[C@H](CC(C)C)C(=O)N[C@H]1C(=O)N[C@@H](CC(N)=O)C(=O)N[C@H]2C(=O)N[C@H]3C(=O)N[C@H](C(=O)N[C@H](C(=O)O)c4cc(O)cc(O)c4-c4cc3ccc4O)[C@H](O)c3ccc(c(Cl)c3)Oc3cc2cc(c3O[C@@H]2O[C@H](CO)[C@@H](O)[C@H](O)[C@H]2O[C@H]2C[C@](C)(N)[C@H](O)[C@H](C)O2)Oc2ccc(cc2Cl)[C@H]1O | microbial killing, broth dilution | ATCC9027 |  | MBC | > 128 µM |
| CCCCCCCCCC(=O)Oc1c(C)c(O)c(C(=O)/C=C/c2ccccc2)c(OC)c1C | microbial killing, broth dilution | ATCC27853 |  | MBC | > 5000 µg/mL |
| CC1(C)SC2C(NC(=O)C(NC(=O)C3=C(O)C4CCCN4C3=O)c3ccccc3)C(=O)N2C1C(=O)O (centres unmarked) | microbial growth, well diffusion | PAO1 | 200 µM | inhibition zone | 12 mm |
| CC[C@H](C)[C@H](NC(=O)OCC1c2ccccc2-c2ccccc21)C(=O)Sc1cccccc1=O | microbial growth, broth dilution | ATCC27853 |  | MIC80 | > 71.4 µM |
| COc1c(C)c(OC)c2c(c1C)OC(c1ccccc1)CC2=O (centres unmarked) | microbial killing, broth dilution | ATCC27853 |  | MBC | > 5000 µg/mL |
| O=c1[nH]cc(F)c(=O)[nH]1 | microbial killing, broth dilution |  | 48 h | MBC | 8 µg/mL |
| CC(C)COc1c(NC(=O)c2ccc(NC(=O)[C@H](CC(N)=O)NC(=O)c3ccc(NC(=O)c4ccc(C#N)cc4)cc3)cc2)ccc(C(=O)Nc2ccc(C(=O)O)cc2)c1O | microbial growth | PA14 |  | MIC | > 64 µg/mL |
| CC1(C)S[C@@H]2[C@H](NC(=O)[C@H](N)c3ccc(O)cc3)C(=O)N2[C@H]1C(=O)O | microbial growth, disc diffusion | ATCC27853 | 500 µg/mL | inhibition zone | 13.8 mm |
| CC(C)Oc1c(NC(=O)c2ccc(NC(=O)[C@H](CC(N)=O)NC(=O)c3cccc(NC(=O)c4ccc(C#N)cc4)c3)cc2)ccc(C(=O)Nc2ccc(C(=O)O)cc2)c1O | microbial growth | PA14 |  | MIC | > 64 µg/mL |
| CCCCCCCC(=O)Oc1c(C)c(O)c(C(=O)/C=C/c2ccccc2)c(OC)c1C | microbial killing, broth dilution | ATCC27853 |  | MBC | > 5000 µg/mL |
| CC(C)Oc1c(NC(=O)c2ccc(NC(=O)[C@H](CC(N)=O)NC(=O)c3ccc(NC(=O)c4ccc(C5(C(F)(F)F)N=N5)cc4)cc3)cc2)ccc(C(=O)Nc2ccc(C(=O)O)cc2)c1O | microbial growth | PA14 |  | MIC | > 64 µg/mL |

| Structure (SMILES) | assay | test system | setting | measurement | result |
| --- | --- | --- | --- | --- | --- |
| CCCCCCCCCCCCCC(O)CC(O)CO (centres unmarked) | microbial growth, broth dilution | ATCC27853 |  | IC50 | > 200 µg/mL |
| CC(C)Oc1c(NC(=O)c2ccc(NC(=O)[C@H](CC(N)=O)NC(=O)c3ccc(NC(=O)c4ccc(S(C)(=O)=O)cc4)cc3)cc2)ccc(C(=O)Nc2ccc(C(=O)O)cc2)c1O | microbial growth | PA14 |  | MIC | > 64 µg/mL |
| COc1cc(C=Cc2cc(-c3ccc(N(C)C)cc3)nc(O)n2)ccc1O | microbial growth, disc diffusion | ATCC27853 | 250 µg/mL | inhibition zone | 7 mm |
| O=C(Sc1cccccc1=O)c1ccc(C(F)(F)F)cc1 | microbial growth, broth dilution | ATCC27853 |  | MIC80 | > 71.4 µM |
| COc1cc(C=Cc2cc(-c3ccccc3)nc(O)n2)ccc1O | microbial growth, disc diffusion | ATCC27853 | 500 µg/mL | inhibition zone | 14.3 mm |
| O=C(Sc1cccccc1=O)c1cccc(C(F)(F)F)c1 | microbial growth, broth dilution | ATCC27853 |  | MIC80 | > 71.4 µM |
| COc1c(C)c(OS(=O)(=O)c2ccc3ccccc3c2)c(C)c(OS(=O)(=O)c2ccc3ccccc3c2)c1C(=O)/C=C/c1ccccc1 | microbial killing, broth dilution | ATCC27853 |  | MBC | > 5000 µg/mL |
| CC1(C)S[C@@H]2[C@H](NC(=O)C(C(=O)O)c3ccccc3)C(=O)N2[C@H]1C(=O)O (some centres unmarked) | microbial growth, well diffusion | PAO1 | 200 µM | inhibition zone | 9.3 mm |
| COc1c(C)c(OC(C)=O)c(C)c(OC(C)=O)c1C(=O)/C=C/c1ccccc1 | microbial killing, broth dilution | ATCC27853 |  | MBC | > 5000 µg/mL |
| CC(C)Oc1c(NC(=O)c2ccc(NC(=O)[C@H](CC(N)=O)NC(=O)c3ccc(CCNC(=O)c4ccc(C#N)cc4)cc3)cc2)ccc(C(=O)Nc2ccc(C(=O)O)cc2)c1O | microbial growth | PA14 |  | MIC | > 64 µg/mL |
| CC(C)c1cccc(=O)c(O)c1 | microbial growth, broth dilution | ATCC27853 |  | MIC80 | > 71.4 µM |
| COc1c(C)c(OC(C)=O)c(C)c(O)c1C(=O)/C=C/c1ccccc1 | microbial killing, broth dilution | ATCC27853 |  | MBC | > 5000 µg/mL |
| O=C(Cc1ccccc1)Sc1cccccc1=O | microbial growth, broth dilution | ATCC27853 |  | MIC80 | > 71.4 µM |
| COc1c(C)c(OCc2ccccc2)c(C)c(O)c1C(=O)/C=C/c1ccccc1 | microbial killing, broth dilution | ATCC27853 |  | MBC | > 5000 µg/mL |
| COc1cc(C=CC(=O)CC(c2ccc([N+](=O)[O-])cc2)n2ccnc2)ccc1O (centres unmarked) | microbial growth, disc diffusion | ATCC27853 | 500 µg/mL | inhibition zone | 7.67 mm |
| CCCC(=O)Oc1c(C)c(O)c(C(=O)/C=C/c2ccccc2)c(OC)c1C | microbial killing, broth dilution | ATCC27853 |  | MBC | > 5000 µg/mL |
| O=c1cccccc1SSc1cccccc1=O | microbial growth, broth dilution | ATCC27853 |  | MIC80 | > 71.4 µM |
